Here are results for 16 compounds from ChEMBL document CHEMBL1122694, “Steroidogenesis inhibitors. 1. Adrenal inhibitory and interceptive activity of trilostane and related compounds” (1984).

Calls of active or inactive are those of the source. No cut-off for these calls is given here. Where only a bound is given, the exact number is not on record here.

For experiment [1], the system named is Rattus norvegicus. As to the kind of experiment: Minimum effective dose for 100% interruption of pregnancy in rat when compound was administered perorally. Type of experiment: functional. An outline of the steps:
(§1)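 Pregnant rats given a single oral dose on day 10 of pregnancy, seven rats per group. MED, in mg/kg po, is the minimum dose giving 100% interruption of pregnancy.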

In experiment [2] the test system is Monkey. As to the kind of experiment: Effect of compound on plasma level of cortisol in ACTH treated rhesus monkey when administered orally. Type of experiment: functional. Particulars: Cercopithecidae, in Macaca mulatta, po, read-out: MED.
The subject of experiment [3] is Rattus norvegicus. As to the kind of experiment: Effect of compound on plasma level of progesterone in ACTH treated pseudopregnant rats when administered orally. Type of experiment: functional. Particulars: po, read-out: MED. The procedure, abridged:
(§2)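 Pseudopregnant rats stimulated with ACTH; single oral dose, groups of seven rats. Plasma progesterone and corticosterone measured; MED in mg/kg po is the single dose giving a significant (p < 0.01) fall versus stimulated control levels.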

The test system of experiment [4] is Rattus norvegicus. As to the kind of experiment: Effect of compound on plasma level of corticosterone in ACTH treated pseudopregnant rats when administered orally. Type of experiment: functional. Particulars: po, read-out: MED. An outline of the steps: as §2
For experiment [5], the system named is Monkey. As to the kind of experiment: Effective dose for interruption of pregnancy in greater than 90% of the monkeys. Type of experiment: functional, Cercopithecidae. An outline of the steps: (§3)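 Pregnant monkeys dosed once daily on days 50–54 of pregnancy; group size two to six or more monkeys. Effective dose, in mg per monkey per day, is the dose interrupting pregnancy in more than 90% of monkeys.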

The subject of experiment [6] is Rattus norvegicus. As to the kind of experiment: Minimum effective dose for 100% interruption of pregnancy in rat when compound was administered perorally; IN-Inactive. Type of experiment: functional, organism-based. The procedure, abridged: as §1
Experiment [7] relates to Monkey. As to the kind of experiment: Effective dose for interruption of pregnancy in greater than 90% of the monkeys; IN-Inactive. The format is functional, organism-based. Particulars: Cercopithecidae. An outline of the steps: as §3

For the compound `CC12C[C@@H](C#N)C(=O)C=C1CCC1C2CCC2(C)C(O)CCC12` (stereo partly specified), in experiment [1], the MED10 is 1000 mg/kg.

The compound `CC12CCC3C(CC[C@@]45OC4(C)c4oncc4CC35C)C1CCC2O` (stereo partly specified) showed an MED10 in experiment [1] of more than 500 mg/kg.

Turning to `CC12CC[C@H]3[C@@H](CC[C@@]45OC4(C)C(=O)[C@H](C#N)CC35C)[C@@H]1CCC2O` (stereo partly specified), the minimal effective dose in experiment [2] worked out at 250 mg/kg; in experiment [3] it was 5 mg/kg; in experiment [4] it was 50 mg/kg. Besides, the MED10 in experiment [1] turned out to be 125 mg/kg. Moreover, in experiment [5], the MED90 was more than 500 mg monkey-1 day-1.

Regarding `CC12CCC3C(CC[C@@]45OC4c4oncc4CC35C)C1CCC2O` (stereo partly specified), the MED10 in experiment [1] is more than 500 mg/kg.

With `CC12CC[C@H]3[C@@H](CCC4CC(=O)[C@H](C#N)CC43C)[C@@H]1CCC2O` (stereo partly specified), the MED10 result in experiment [6] is “inactive”.

`CC1(C)C2=CCC3C(CCC4(C)C3CC[C@]4(C)O)C2(C)Cc2cnoc21` (stereo partly specified): the MED10 in experiment [1] is 25 mg/kg. In experiment [5], this compound returned an MED90 of more than 1000 mg monkey-1 day-1.

On to `CC12O[C@]13CCC1C(CCC4(C)C1CC[C@]4(C)O)C3(C)Cc1cnoc12` (stereo partly specified), for which the MED10 in experiment [1] amounted to 192 mg/kg. In experiment [7], the MED90 result is “inactive”.

As to `CC1CC2C3CCC(O)C3(C)CCC2C2(C)Cc3cnoc3C3O[C@]132` (stereo partly specified), the MED10 in experiment [1] was more than 500 mg/kg.

The compound `CC1C[C@H]2[C@@H]3CCC(O)C3(C)CC[C@@H]2C2(C)C[C@@H](C#N)C(=O)C3O[C@]132` (stereo partly specified) returned an MED10 in experiment [1] of 12 mg/kg. The MED90 in experiment [5] came out at 500 mg monkey-1 day-1.

For the compound `CC12CC[C@H]3[C@@H](CC[C@@]45OC4C(=O)[C@H](C#N)CC35C)[C@@H]1CC[C@]2(C)O` (stereo partly specified), the minimal effective dose in experiment [2] came to 10 mg/kg; in experiment [3] it was 500 mg/kg; in experiment [4] it was 50 mg/kg. Further, in experiment [1], the MED10 stood at 500 mg/kg. Further, the MED90 in experiment [5] is recorded as 250 mg monkey-1 day-1.

Take `CC12CC[C@H]3[C@@H](CC[C@@]45OC4C(=O)[C@H](C#N)CC35C)[C@@H]1CCC2O` (stereo partly specified): the minimal effective dose in experiment [2] came to 10 mg/kg; in experiment [3], 500 mg/kg; in experiment [4], 50 mg/kg. For the same compound, in experiment [1], the MED10 turned out to be 500 mg/kg. In experiment [5], this compound came in with an MED90 of 1000 mg monkey-1 day-1.

Compound `CC1(C)C(=O)[C@H](C#N)CC2(C)C1=CCC1C2CCC2(C)C1CC[C@]2(C)O` (stereo partly specified) yielded an MED10 in experiment [1] of 6 mg/kg. Further, the MED90 result in experiment [7] was “inactive”.

`CC12CCC3C(CC[C@@]45OC4c4oncc4CC35C)C1CC[C@]2(C)O` (stereo partly specified) had an MED10 in experiment [1] of more than 500 mg/kg.

Turning to `CC12CC[C@H]3[C@@H](CC[C@]45OC4C(=O)[C@@H](C#N)CC35C)[C@@H]1CCC2O` (stereo partly specified), the MED10 entry in experiment [6] is “inactive”.

Consider `CC12CC[C@H]3[C@@H](CC[C@@]45OC4C(=O)CCC35C)[C@@H]1CCC2O` (stereo partly specified), for which the MED10 entry in experiment [6] is “inactive”.

Regarding `CC12O[C@]13CC[C@@H]1[C@H](CCC4(C)[C@H]1CC[C@]4(C)O)C3(C)C[C@@H](C#N)C2=O` (stereo partly specified), the values for the minimal effective dose in experiment [2], in experiment [3] and in experiment [4] were 250 mg/kg, 20 mg/kg and 20 mg/kg, respectively. Besides, the MED10 in experiment [1] was 50 mg/kg. The compound also displayed an MED90 in experiment [5] of 250 mg monkey-1 day-1.
